# From ChEMBL document CHEMBL1146603, “Use of a pharmacophore model to discover a new class of influenza endonuclease inhibitors” (J Med Chem, 2003)
# Key:
# [1] = target: Polymerase acidic protein (Influenza A virus (A/Puerto Rico/8/1934(H1N1)), UniProt P03433); experiment: Inhibitory concentration against cap-dependent endonuclease activity of influenza A/PR/8/34 RNP; assay type: functional
# In short: (§1)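 Cap-dependent transcription run on a filter plate. 10 nM RNP purified from A/PR/8/34 or B/Lee/40 virus was mixed with 0.01 mg/mL AMV RNA, 50 μM GTP, 50 μM CTP, 500 μM ATP and 5 μM [radiolabeled] UTP. Buffer was 50 mM Tris-HCl pH 8 with 100 mM KCl, 5 mM MgCl₂, 10% DMSO, 5 mM DTT and 0.2 mg/mL BSA. Incubation was 90 min at 31 °C. TCA-precipitated RNA was scintillation-counted. IC50 came from dose–response curves.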
# [2] = system: unidentified influenza virus; experiment: Effective concentration against influenza virus in MDCK cells; assay type: functional, organism-based
# In short: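 Antiviral dose–response read as protection of MDCK cells from influenza virus-induced cell death.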
# [3] = target: Polymerase acidic protein (Influenza B virus (strain B/Lee/1940), UniProt Q9QLI9); experiment: Inhibitory concentration against cap-dependent endonuclease activity of influenza B/Lee/40 RNP; assay type: functional; in short: as §1
# [4] = target: Polymerase acidic protein (Influenza A virus (A/Puerto Rico/8/1934(H1N1)), UniProt P03433); experiment: Inhibitory concentration against cap-dependent endonuclease activity of influenza virus RNP; assay type: functional, unidentified influenza virus
# In short: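 Gel-based cap-dependent endonuclease assay. 1 nM influenza RNP was incubated with 0.1 nM cap-labeled 20-mer G20 RNA in 50 mM Tris-HCl pH 8 with 1 mM MgCl₂, 20 mM KCl, 1 U/μL RNase inhibitor and 0.3% Triton X-100, for 5 min at 31 °C. Cleavage products were resolved on polyacrylamide gels and quantified by phosphorimager. IC50 came from dose–response curves.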
# [5] = target: Polymerase acidic protein (Influenza A virus (A/Puerto Rico/8/1934(H1N1))) (UniProt P03433); experiment: Percent inhibition of cap-dependent endonuclease activity of influenza virus RNP at 100 uM; assay type: functional; settings: unidentified influenza virus
# Polymerase acidic protein, sequence (Q9QLI9 whole entry): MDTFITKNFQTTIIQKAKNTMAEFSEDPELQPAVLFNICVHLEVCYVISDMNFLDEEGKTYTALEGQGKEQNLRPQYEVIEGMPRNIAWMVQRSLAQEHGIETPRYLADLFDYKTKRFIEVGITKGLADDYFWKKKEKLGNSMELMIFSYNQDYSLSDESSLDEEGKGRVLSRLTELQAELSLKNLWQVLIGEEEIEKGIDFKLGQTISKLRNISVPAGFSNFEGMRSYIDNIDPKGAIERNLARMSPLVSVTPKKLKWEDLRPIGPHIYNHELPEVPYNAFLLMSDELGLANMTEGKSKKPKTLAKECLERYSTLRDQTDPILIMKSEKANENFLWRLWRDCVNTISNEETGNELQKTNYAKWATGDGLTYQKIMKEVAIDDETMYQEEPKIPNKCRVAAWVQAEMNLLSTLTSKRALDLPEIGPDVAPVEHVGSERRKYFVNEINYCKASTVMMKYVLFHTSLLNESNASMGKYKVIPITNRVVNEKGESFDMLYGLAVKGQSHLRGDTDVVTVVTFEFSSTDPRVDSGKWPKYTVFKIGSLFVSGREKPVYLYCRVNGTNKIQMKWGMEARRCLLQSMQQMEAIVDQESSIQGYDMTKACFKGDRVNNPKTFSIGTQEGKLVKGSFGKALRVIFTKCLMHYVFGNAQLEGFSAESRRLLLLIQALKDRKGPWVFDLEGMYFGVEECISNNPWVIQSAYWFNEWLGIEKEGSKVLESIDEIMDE
Compound,IC50 [1],IC50 [4],also measured
CCC(=O)c1c(O)n(O)c2cc(NC(=O)Nc3ccc(Cl)cc3)ccc12,38 µM,–,–
O=C(/C=C/c1ccccc1Cl)Nc1ccc2c(C(=O)c3ccccc3)c(O)n(O)c2c1,9.5 µM,–,EC50 [2]: > 30 µM; IC50 [3]: 26 µM
O=C(Nc1cccc(C(=O)O)c1)Nc1ccc2c(C(=O)c3ccccc3)c(O)n(O)c2c1,3 µM,–,EC50 [2]: > 100 µM; IC50 [3]: 6 µM
CC(=O)c1c(O)n(O)c2cc(NC(=O)c3cccs3)ccc12,40 µM,–,–
O=C(O)C(=O)/C=C(\O)c1ccc(C2CCCCC2)cc1,–,5 µM,–
O=c1c2nccnc2ncn1O,–,> 500 µM,–
O=c1[nH]c2nccnc2c(=O)n1O,–,95 µM,–
CCC(=O)c1c(O)n(O)c2cc(NC(=O)c3cnc4ccccc4n3)ccc12,10 µM,–,–
O=C1c2ccccc2C(=O)N1O,–,> 500 µM,–
O=C1Cc2ccccc2CC(=O)N1O,–,> 1000 µM,–
O=C(c1ccccc1)c1c(O)n(O)c2cc(NC(=O)C3CCCCC3)ccc12,18 µM,–,–
CC(=O)c1c(O)n(O)c2cc(NC(=O)Nc3cccc(C(=O)O)c3)ccc12,14 µM,–,–
O=C(Nc1ccc2c(C(=O)c3ccccc3)c(O)n(O)c2c1)NC1CCCCC1,50 µM,–,–
CCC(=O)c1c(O)n(O)c2cc(NC(=O)Nc3ccccc3Cl)ccc12,50 µM,–,–
CCC(=O)c1c(O)n(O)c2cc(NC(=O)c3cccs3)ccc12,35 µM,–,–
O=C(c1ccccc1)c1c(O)n(O)c2cc(NS(=O)(=O)c3cccs3)ccc12,48 µM,–,–
CCC(=O)c1c(O)n(O)c2cc(NC(=O)/C=C/c3ccccc3Cl)ccc12,8 µM,–,–
CC(=O)c1c(O)n(O)c2cc(NC(=O)c3ccc4ccccc4c3)ccc12,9 µM,–,EC50 [2]: 21 µM; IC50 [3]: 18 µM
O=C(Nc1ccc2c(C(=O)c3ccccc3)c(O)n(O)c2c1)c1cnc2ccccc2n1,17 µM,–,–
CCc1cc(OC)c(OC)c(C(=O)NC[C@@H]2CCCN2CC)c1OC,32 µM,–,–

Compound,IC50 [1],IC50 [4],also measured
CC(=O)c1c(O)n(O)c2cc(NC(=O)/C=C/c3ccccc3Cl)ccc12,26 µM,–,–
O=C(Nc1ccccc1)Nc1ccc2c(C(=O)c3ccccc3)c(O)n(O)c2c1,29 µM,–,–
O=C(NO)c1ccccc1 [BENZOHYDROXAMATE],–,> 500 µM,–
CCC(=O)c1c(O)n(O)c2cc(NC(=O)Nc3ccccc3)ccc12,40 µM,–,–
CON1C(=O)Cc2ccccc2C1=O,–,710 µM,–
O=C(Nc1ccc2c(C(=O)c3ccccc3)c(O)n(O)c2c1)c1ccc(Cl)cc1Cl,38 µM,–,–
CCC(=O)c1c(O)n(O)c2cc(NC(=O)c3ccc(Cl)cc3Cl)ccc12,45 µM,–,–
O=C(Nc1ccc2c(C(=O)c3ccccc3)c(O)n(O)c2c1)c1ccc2ccccc2c1,8 µM,–,EC50 [2]: > 40 µM; IC50 [3]: 29 µM
Cc1cc(C(=O)Nc2ccc3c(C(=O)c4ccccc4)c(O)n(O)c3c2)no1,9.5 µM,–,EC50 [2]: > 100 µM
O=C1CCc2ccccc2C(=O)N1O,–,> 1000 µM,–
O=C1Cc2ccccc2CN1O,–,100 µM,inhibition [5]: 25%
O=C(Nc1ccc2c(C(=O)c3ccccc3)c(O)n(O)c2c1)c1ccccc1,10 µM,–,EC50 [2]: > 90 µM; IC50 [3]: 56 µM
CC(C)CC1=N/C(=C\c2ccc(F)cc2)C(=O)NC1=O,–,> 365 µM,–
O=C(Nc1ccc2c(C(=O)c3ccccc3)c(O)n(O)c2c1)c1cccs1,20 µM,–,–
CCC(=O)c1c(O)n(O)c2cc(NC(=O)Nc3cccc(C(=O)O)c3)ccc12,10 µM,–,–
NN1C(=O)Cc2ccccc2C1=O,–,800 µM,–
CC(C)/C=C1\N=C(CC(C)C)C(=O)N(O)C1=O,–,5.5 µM,–
CC(=O)c1c(O)n(O)c2cc(NC(=O)c3cnc4ccccc4n3)ccc12,11 µM,–,–
COCON1C(=O)C(CC(C)C)=N/C(=C\C(C)C)C1=O,–,> 355 µM,–
